≈ marks a conversion by molar mass, not a printed value. Some results are limits rather than exact numbers.

One data set deals with Mycobacterium tuberculosis. The data set is described as follows: Antimycobacterial activity against Mycobacterium tuberculosis.
Settings: not given
It is filed as functional. The method in brief: (§1)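 Strain H37Rv ATCC 27294, kept on Löwenstein-Jensen slants and grown for inoculum in 7H9 broth with 10% ADC. Twofold agar dilution on Middlebrook 7H11 with 10% OADC, compound 0.0312–64 μg/mL. Each well received 10 μL of 1.5×10^5 cfu/mL (final 1.5×10^3 per well). Incubated 21–28 days. MIC (μg/mL) is the lowest concentration completely inhibiting visible growth.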
In the case of `Cc1[nH]n(-c2ccc(Br)cc2)c(=O)c1C(=O)c1ccc(Cl)cc1`, the lowest concentration to inhibit growth (MIC) was 4 µg/mL (≈ 10.2 µM).
`Cc1[nH]n(-c2ccc(F)cc2)c(=O)c1C(=O)c1ccc(Cl)cc1` had an MIC of 4 µg/mL (≈ 12.1 µM).
On the same count and under the same terms, with `Cc1[nH]n(-c2ccc(Cl)cc2)c(=O)c1C(=O)c1ccc(Cl)cc1` the figure was 4 µg/mL (≈ 11.5 µM); with `Cc1nn(-c2ccccc2)c(O)c1C(=O)c1ccc(Cl)cc1`, 4 µg/mL (≈ 12.8 µM).

Another data set relates to Mycobacterium tuberculosis. Nature of the data set: Antimycobacterial activity against Mycobacterium tuberculosis H37Rv ATCC 27294 after 21 to 28 days by twofold agar dilution method. The class given is functional.
Settings: not given
A digest of the protocol: as §1
On the technique in general: In agar dilution the substance is mixed into plates at graded concentrations.
Regarding `CCCN(C)/C(=C1\C(=O)N(c2ccc(Cl)cc2)N=C1C)c1ccc(Cl)cc1`, the MIC was 64 µg/mL (≈ 159 µM).
Still for that read-out and setting: with `CC1=NN(c2ccc(Cl)cc2)C(=O)/C1=C\N(C)C` the figure was over 64 µg/mL; with `CC1=NN(c2ccc(Cl)cc2)C(=O)/C1=C\N1CCN(c2ccccc2)CC1`, 64 µg/mL (≈ 168 µM).
On the same count and under the same terms, as for `CC1=NN(c2ccc(Cl)cc2)C(=O)/C1=C(/c1ccc(Cl)cc1)N1CCOCC1`, the figure is 4 µg/mL (≈ 9.61 µM); as for `CC(=O)N1CCN(/C=C2\C(=O)N(c3ccc(Cl)cc3)N=C2C)CC1`, 64 µg/mL (≈ 185 µM); as for `CC1=NN(c2ccc(Cl)cc2)C(=O)/C1=C(/c1ccc(Cl)cc1)N1CCSCC1`, 8 µg/mL (≈ 18.5 µM).
`CC1=NN(c2ccc(Cl)cc2)C(=O)/C1=C\N1CCN(CCO)CC1` displayed an MIC of 64 µg/mL (≈ 183 µM).
On the same count and under the same terms, with `CC1=NN(c2ccc(Cl)cc2)C(=O)/C1=C(/c1ccc(Cl)cc1)N1CCC(C)CC1` the figure was 64 µg/mL (≈ 149 µM).
The same measure, in the same setting: as for `CC1=NN(c2ccccc2)C(=O)/C1=C(/c1ccc(Cl)cc1)N1CCN(C)CC1`, the figure is 8 µg/mL (≈ 20.3 µM).
`CC1=NN(c2ccccc2)C(=O)/C1=C(/c1ccc(Cl)cc1)N1CCOCC1` showed an MIC of 16 µg/mL (≈ 41.9 µM).
`CC1=NN(c2ccc(Cl)cc2)C(=O)/C1=C(/c1ccc(Cl)cc1)N1CCN(C)CC1` had an MIC of 4 µg/mL (≈ 9.32 µM).
Still for that read-out and setting: as for `CC1=NN(c2ccc(Cl)cc2)C(=O)/C1=C(/c1ccc(Cl)cc1)N1CCCCC1`, the figure is over 64 µg/mL.
In turn, `CC1=NN(c2ccc(Cl)cc2)C(=O)/C1=C(/c1ccc(Cl)cc1)N(C)C` yielded an MIC of 16 µg/mL (≈ 42.7 µM).
`CC1=NN(c2ccccc2)C(=O)/C1=C(/c1ccc(Cl)cc1)N1CCSCC1`: inhibition of growth (MIC) required 8 µg/mL (≈ 20.1 µM).
In turn, `CC1=NN(c2ccccc2)C(=O)/C1=C(/c1ccc(Cl)cc1)N(C)C` returned an MIC of 32 µg/mL (≈ 94.2 µM).
Regarding `CC1=NN(c2ccc(Cl)cc2)C(=O)/C1=C\Nc1ccccc1`, the MIC was determined as 64 µg/mL (≈ 205 µM).
The same measure, in the same setting: with `CC1=NN(c2ccc(Cl)cc2)C(=O)/C1=C\N1CCOCC1` the figure was 64 µg/mL (≈ 209 µM); with `CC1=NN(c2ccc(Cl)cc2)C(=O)/C1=C\N1CCN(C)CC1`, 64 µg/mL (≈ 201 µM).

Tested on in another data set: not listed separately
The data set is described as follows: Cytotoxicity against african green monkey Vero cells. The note with it: chlorocebus sabaeus. It is filed as cell-based.
For the compound `CC1=NN(c2ccc(Cl)cc2)C(=O)/C1=C(/c1ccc(Cl)cc1)N1CCSCC1`, the CC50 worked out at 4.86 µg/mL (≈ 11.2 µM).
In turn, `CC1=NN(c2ccccc2)C(=O)/C1=C(/c1ccc(Cl)cc1)N1CCN(C)CC1` showed a CC50 of 5.58 µg/mL (≈ 14.1 µM).
As for `CC1=NN(c2ccc(Cl)cc2)C(=O)/C1=C(/c1ccc(Cl)cc1)N1CCN(C)CC1`, the CC50 was 5.49 µg/mL (≈ 12.8 µM).
On to `CC1=NN(c2ccccc2)C(=O)/C1=C(/c1ccc(Cl)cc1)N1CCSCC1`, for which the CC50 is 5.71 µg/mL (≈ 14.3 µM).

For orientation: MIC means the least concentration at which growth counts as inhibited. Broadly, the CC50 is the concentration giving 50% cytotoxicity.

The values are drawn from ChEMBL document CHEMBL1153071, “Synthesis, biological evaluation, and SAR study of novel pyrazole analogues as inhibitors of Mycobacterium tuberculosis: part 2. Synthesis of rigid pyrazolones” (Bioorg Med Chem, 2009).
